Assay outcomes deposited in PubChem by several laboratories.
Jurkat NFkB inh = inhibitors of induced NF-kB luciferase reporter, primary screen, TCR NF-kB activation inhibitor project, cell-based, luminescence, uHTS; Jurkat, PMA/ionomycin-induced NF-kB luciferase reporter; inhibition, % at 4 µM; 330,000 compounds, 0.53% hits; in the data active = inhibition above about 50%
UPR CHOP act = activators of apoptotic CHOP UPR arm, primary screen, cell-based, CHO-CHOP luciferase reporter, luminescence, uHTS. UPR activation; percent of tunicamycin response over DMSO baseline. activation, % at 10 µM. 330,000 compounds, 0.34% hits. AID 449763, 2010;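 active = at 10 µM dose, activation of 40% or more, normalized to positive control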;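 note: 100% = tunicamycin at 10 µg/mL and 0% = DMSO alone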
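System: CHO CHOP reporter cells. Amount: 500 cells per well. Buffer or medium: F12 medium, 10% FBS. Compound dosing: one dose, 10 µM in 0.5% DMSO. Incubation: 6 h compound exposure at 37 °C after overnight seeding. Technique: Steady-Glo luciferase luminescence. Benchmarks: tunicamycin and DMSO controls.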
Gli-Sufu antag = Gli-Sufu pathway antagonists, primary screen, luciferase luminescence, Sufu-KO-LIGHT cells, uHTS; Sufu-KO-LIGHT fibroblasts, Gli luciferase reporter luminescence; inhibition, % at 5 µM; 340,000 compounds, 0.74% hits;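 active = inhibition above about 55%, limit read from the data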;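 note: 0% = DMSO-treated cells and 100% = wells with medium but no cells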
XBP1 UPR activ = activators of adaptive XBP1 UPR arm, primary screen, cell-based, CHO-XBP1 luciferase reporter, luminescence, uHTS; IRE1-XBP1 UPR activation; percent of tunicamycin response, DMSO as zero; activation, % at 20 µM; 330,000 compounds, 0.33% hits; AID 463104, 2010;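 active = versus positive control, 20 µM dose yields 30% or more activation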;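 note: 100% = tunicamycin at 10 µg/mL and 0% = DMSO only wells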
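Material: CHO cell line with stable XBP1 luciferase reporter; schedule: 16-18 h cell attachment at 37 °C, then 6 h compound exposure; signal: glow luminescence from Steady-Glo reagent; medium: serum-containing F12 medium, 10% FBS; benchmarks: tunicamycin 10 µg/mL and vehicle-only wells; read-out: percent activation relative to tunicamycin reference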
CHOP inh = inhibitors of CHOP promoter induction, primary screen, cell-based, unfolded protein response, luciferase reporter | CHO-K1 CHOP-promoter luciferase, tunicamycin-induced, 15-18 h | AID 2732, 2010 | 220,000 compounds, 3.8% hits | inhibition, % at 10 µM;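 active = compounds that reduced the stress-induced luciferase reporter signal by more than about 70% of percent inhibition, limit read from the data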;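 note: 0% = tunicamycin plus vehicle and 100% = wells without tunicamycin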
697 NFkB inh = inhibitors of PMA/ionomycin-induced NF-kB reporter, 697 cells, primary screen, B-cell NF-kB inhibitor project, cell-based, luminescence, uHTS; inhibition, % at 4 µM; 330,000 compounds, 0.33% hits; 697 B-cell NF-kB luciferase reporter, 16 h; in the data active = inhibition above about 35%
697 NFkB conf = PMA/ionomycin-induced NF-kB reporter inhibitors, 697 retest, confirmation, B-cell NF-kB inhibitor project, cell-based, luminescence, single concentration | shares compounds with 697 NFkB inh | 697 B-cell NF-kB luciferase, 16 h | inhibition, % at 4 µM | 2,000 compounds, 35% hits; in the data active = inhibition mostly above about 28%, no sharp cut-off; inactive = mostly below about 22%
Active calls of the source: *; i = inactive; . = no result given. Compounds with a hit are over-represented: about 3.9% of the library has one in this group of screens.

SMILES | Jurkat NFkB inh | UPR CHOP act | Gli-Sufu antag | XBP1 UPR activ | CHOP inh | 697 NFkB inh | 697 NFkB conf
COc1cccc(-c2nc(-c3ccccc3)no2)c1 | -142 | -2 | -113 | -2 | 48 | -279 | -270
CCOC(=O)C(C)Oc1cccc2c(=O)n(CC(=O)Nc3cccc(OC)c3)ccc12 (stereo not drawn) | 15 | -1 | 7 | -2 | 23 | 0 | .
COc1ccc(NC(=O)CCNS(=O)(=O)c2cc(Br)cnc2N)c(OC)c1 | 1 | 2 | 5 | -2 | . | 5 | .
Nc1ccc(-c2ncc(-c3ccccc3)o2)cc1 | -124 | -6 | 24 | -10 | . | 40* | -6
COc1ccccc1OCCC(=O)OCC(=O)NCc1ccc(F)cc1 | 9 | -1 | 2 | -2 | . | 14 | .
COc1ccccc1OCCn1cc(/C=N/NC(=O)c2ccncc2)c2ccccc21 | 3 | 1 | 5 | 0 | 7 | 8 | .
O=C(COc1ccc2cc(-c3ccccc3)c(=O)oc2c1)NCC1CCC(C(=O)O)CC1 (stereo not drawn) | 9 | -1 | -8 | -1 | . | 10 | .
COc1ccc(NC(=O)c2ccc(COc3ccccc3Br)o2)cc1OC | 2 | -2 | -12 | 1 | 40 | 43* | 5
COCCn1c(C)cc(C(=O)COC(=O)C2CC(=O)N(CCc3ccc(OC)c(OC)c3)C2)c1C (stereo not drawn) | 1 | 2 | -11 | 0 | . | 11 | .
O=C(O)CCCC(=O)Nc1cccc(-c2nc3ccccc3[nH]2)c1 | 0 | -1 | 2 | 0 | -17 | 17 | .
O=C(COC(=O)c1ccc(Br)o1)NCc1ccc(Cl)cc1 | 10 | 1 | 3 | -4 | . | 6 | .
CCOC(=O)CSc1nnc(-c2ccccc2)o1 | 2 | 0 | -4 | -3 | 2 | 7 | .
CCn1nccc1C(=O)Nc1cc(Cl)ccc1Cl | 2 | 0 | -53 | -1 | 30 | -6 | .
N#Cc1c(N2CCSCC2)nsc1-c1ccccc1Cl | . | . | 1 | . | . | . | .
COc1ccc(CCNC(=O)c2cc(-c3ccco3)on2)cc1OC | -23 | 3 | 5 | 2 | -7 | 50* | 18
COc1cccc(-c2ocnc2C(=O)Nc2ccc(N3CCOCC3)cc2N2CCOCC2)c1 | -4 | 1 | 1 | 1 | . | 8 | .
Cc1ccc(-c2csc(Cc3nc(-c4cc5ccccc5oc4=O)cs3)n2)cc1 | -17 | 3 | 9 | -2 | 30 | -31 | .
CCn1c(=O)cc(SCC(=O)N2CCN(C(=O)c3ccco3)CC2)c2ccccc21 | 6 | -1 | 25 | 2 | -1 | 53* | 38*
OCCN(CC(O)Cn1ccc2ccccc21)CC(O)Cn1ccc2ccccc21 (stereo not drawn) | -9 | -1 | -13 | 0 | 14 | -6 | .
c1ccc(-c2noc(-c3ccncc3)n2)nc1 | -70 | -2 | -34 | -6 | -1 | -76 | .
O=C(CSc1ccc(Cl)cc1)Nc1cc(-c2nc3ncccc3o2)ccc1Cl | 10 | 3 | . | 0 | 69 | -39 | .
COc1ccc2nc(NC(=O)CSCC(=O)Nc3cc(C)on3)sc2c1 | -33 | 2 | -47 | 6 | . | 0 | .
CC(C1CC2CCC1C2)n1c(COc2ccccc2F)nnc1SCC(N)=O (stereo not drawn) | -12 | -3 | 5 | -3 | -5 | 16 | .
O=C(N=C1SC2CS(=O)(=O)CC2N1c1ccc(OC(F)(F)F)cc1)C1CC1 (stereo not drawn) | 2 | 2 | -6 | -3 | . | 7 | .
COc1cc(OC)cc(-c2c(C#Cc3ccsc3)c3cc(-c4cccc5[nH]ccc45)ccc3n2C)c1 | -2 | -1 | 2 | -4 | . | -3 | .
N#CCCn1cc(C(=O)Nc2cccc(C(=O)O)c2)c(-c2ccc(Cl)cc2)n1 | 4 | 2 | -3 | -3 | . | -2 | .
Cc1ccc(C(=O)OCC(=O)N(CC(C)C)c2c(N)n(Cc3ccccc3)c(=O)[nH]c2=O)o1 | 16 | 1 | 6 | -2 | . | 40* | 26*
